The record followed here is ChEMBL document CHEMBL3739274, “Highly functionalized tetrahydropyridines are cytotoxic and selective inhibitors of human puromycin sensitive aminopeptidase” (Eur J Med Chem, 2015).

The structures appear in SMILES notation. Some results are limits rather than exact numbers.

The target in assay [1] is T1, Aminopeptidase N (Sus scrofa, UniProt P15145).
T1 sequence (P15145 whole entry): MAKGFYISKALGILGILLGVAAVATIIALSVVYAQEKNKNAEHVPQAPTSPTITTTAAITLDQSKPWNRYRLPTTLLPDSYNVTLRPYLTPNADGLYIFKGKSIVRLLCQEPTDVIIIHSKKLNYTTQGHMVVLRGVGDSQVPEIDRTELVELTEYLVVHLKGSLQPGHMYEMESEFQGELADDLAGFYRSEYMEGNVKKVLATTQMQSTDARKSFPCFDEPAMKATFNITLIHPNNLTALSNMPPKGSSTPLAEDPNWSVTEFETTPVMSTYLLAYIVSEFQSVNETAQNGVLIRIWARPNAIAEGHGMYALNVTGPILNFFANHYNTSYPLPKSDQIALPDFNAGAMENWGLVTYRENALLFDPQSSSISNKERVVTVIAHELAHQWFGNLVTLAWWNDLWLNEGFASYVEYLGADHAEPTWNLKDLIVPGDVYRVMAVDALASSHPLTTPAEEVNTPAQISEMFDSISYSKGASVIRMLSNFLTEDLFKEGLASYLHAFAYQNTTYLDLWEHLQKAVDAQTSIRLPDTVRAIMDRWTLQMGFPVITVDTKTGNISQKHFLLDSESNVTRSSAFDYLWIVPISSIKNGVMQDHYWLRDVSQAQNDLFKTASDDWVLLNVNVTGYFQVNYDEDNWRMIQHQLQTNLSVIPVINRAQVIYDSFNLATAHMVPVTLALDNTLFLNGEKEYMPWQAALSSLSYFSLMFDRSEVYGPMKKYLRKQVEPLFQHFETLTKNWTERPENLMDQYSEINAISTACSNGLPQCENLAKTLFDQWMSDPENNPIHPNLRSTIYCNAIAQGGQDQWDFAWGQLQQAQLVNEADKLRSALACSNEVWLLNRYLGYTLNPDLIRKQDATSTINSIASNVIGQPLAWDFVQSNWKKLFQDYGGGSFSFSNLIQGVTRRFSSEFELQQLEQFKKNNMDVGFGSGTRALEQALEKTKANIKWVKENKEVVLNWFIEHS
The assay is described as follows: Inhibition of porcine aminopeptidase-N using Leu-pNA as substrate after 30 mins. Put shortly: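 Commercial porcine enzyme was preincubated with compound in triplicate for 30 min at 37 °C. Substrate was then added and the immediate absorbance rise at 405 nm recorded. IC₅₀ was computed from the concentration series.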

A short description of assay [2]: Inhibition of Plasmodium falciparum aminopeptidase-N using Leu-pNA as substrate after 30 mins. In a few lines:
(§1)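 Enzyme was preincubated with compound in triplicate for 30 min at 37 °C in 10 mM Tris pH 7.5, 100 mM NaCl. Leu-pNA was then added and the immediate absorbance rise followed at 405 nm. IC₅₀ was computed from the concentration series.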

Assay [3] in a line: Inhibition of Escherichia coli aminopeptidase-N using Leu-pNA as substrate after 30 mins. Put shortly: as §1
In assay [4] the test system is A549. The assay is described as follows: Cytotoxicity against human A549 cells after 48 hrs by MTT assay. In kind it is functional. Particulars: A549, 48 h. Put shortly: (§2)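 Cell lines were grown in modified Eagle's medium with 10% FBS. Cells were seeded at 10,000 per well and left 24 h to attach in humid 5% CO₂. Viability was measured by MTT, with formazan dissolved in DMSO and absorbance read at 562 nm. Results are % cytotoxicity/viability, triplicates.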
Background: Formazan colour is commonly taken as a measure of viable cells.

Assay [5] deals with HeLa. In words: Cytotoxicity against human HeLa cells after 48 hrs by MTT assay. In kind it is functional. Put shortly:
as §2

The test system of assay [6] is HepG2. In words: Cytotoxicity against human HepG2 cells after 48 hrs by MTT assay. As to conditions: HepG2, 48 h. In kind it is functional. In a few lines:
as §2

Assay [7] deals with Puromycin-sensitive aminopeptidase (Homo sapiens, UniProt P55786). In words: Inhibition of recombinant human puromycin sensitive aminopeptidase using Leu-pNA as substrate after 30 mins.
Sequence of Puromycin-sensitive aminopeptidase (P55786 whole entry): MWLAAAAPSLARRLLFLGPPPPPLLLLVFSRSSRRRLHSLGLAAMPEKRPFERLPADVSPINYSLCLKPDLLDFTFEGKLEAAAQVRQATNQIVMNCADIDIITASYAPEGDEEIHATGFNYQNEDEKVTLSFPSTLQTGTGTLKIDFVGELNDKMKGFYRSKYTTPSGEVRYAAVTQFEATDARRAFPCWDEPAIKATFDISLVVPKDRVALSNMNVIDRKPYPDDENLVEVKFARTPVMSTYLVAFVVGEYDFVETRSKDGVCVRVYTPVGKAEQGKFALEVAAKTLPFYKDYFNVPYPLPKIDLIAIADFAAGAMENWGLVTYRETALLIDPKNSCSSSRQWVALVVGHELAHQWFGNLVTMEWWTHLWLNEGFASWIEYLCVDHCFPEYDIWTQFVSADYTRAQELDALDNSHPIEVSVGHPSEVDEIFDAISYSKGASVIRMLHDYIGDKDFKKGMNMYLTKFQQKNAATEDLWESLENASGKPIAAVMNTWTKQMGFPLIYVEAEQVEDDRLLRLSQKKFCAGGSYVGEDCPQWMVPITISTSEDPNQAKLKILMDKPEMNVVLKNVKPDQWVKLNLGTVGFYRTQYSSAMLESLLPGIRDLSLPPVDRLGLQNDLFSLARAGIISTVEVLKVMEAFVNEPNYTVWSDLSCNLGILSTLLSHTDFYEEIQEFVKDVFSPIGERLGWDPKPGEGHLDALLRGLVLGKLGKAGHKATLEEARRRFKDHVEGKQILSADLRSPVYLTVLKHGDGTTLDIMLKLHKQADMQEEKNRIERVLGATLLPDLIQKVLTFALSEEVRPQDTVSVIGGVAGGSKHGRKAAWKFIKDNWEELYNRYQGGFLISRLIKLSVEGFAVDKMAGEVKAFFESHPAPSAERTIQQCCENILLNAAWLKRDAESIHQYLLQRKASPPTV

For `OC1=CC(c2ccccn2)N(c2ccccc2)C(c2ccccn2)C1` (stereo not given), the IC50 in assay [1], in assay [2] and in assay [3] was > 100 µM in each case.
As for `CCOC(=O)C1=C(Nc2ccccc2)CC(c2ccc(Br)cc2)N(c2ccccc2)C1c1ccc([N+](=O)[O-])cc1` (stereo not given), the GI50 in assay [4] was > 100 µM; in assay [5] it was 10.6 µM; in assay [6], > 100 µM.
Take `COC(=O)C1=C(Nc2ccccc2)CC(c2ccc([N+](=O)[O-])cc2)N(c2ccccc2)C1c1ccc([N+](=O)[O-])cc1` (stereo not given): the 50% inhibitory concentration (IC50) in assay [1], in assay [2] and in assay [3] was > 100 µM each time.
Regarding `CCOC(=O)C1=C(Nc2ccccc2)CC(c2cc(OC)c(OC)c(OC)c2)N(c2ccccc2)C1c1cccnc1` (stereo not given), the concentration for half-maximal inhibition (IC50) in assay [1], in assay [2] and in assay [3] was > 100 µM each time.
Turning to `CCOC(=O)C1C(=O)CC(c2cccnc2)N(c2ccccc2)C1c1cccnc1` (stereo not given), the 50% growth inhibitory concentration (GI50) in assay [4] was > 100 µM; in assay [5], 9.32 µM; in assay [6], 11.2 µM. Further, the IC50 in assay [1], in assay [2] and in assay [3] was > 100 µM in each case.
For the compound `CCOC(=O)C1C(=O)CC(c2ccccn2)N(c2ccccc2)C1c1ccccn1` (stereo not given), the IC50 in assay [1], in assay [2] and in assay [3] was > 100 µM each time.
`CCOC(=O)C1=C(Nc2ccc(C)cc2)CC(c2ccc(F)cc2)N(c2ccc(C)cc2)C1c1ccc(F)cc1` (stereo not given): the figures for the concentration for 50% growth inhibition (GI50) in assay [4], in assay [5] and in assay [6] were > 100 µM, > 100 µM and 14.9 µM, respectively.
On to `CCOC(=O)C1=C(Nc2ccccc2)CC(c2ccc(Br)cc2)N(c2ccccc2)C1c1cccs1` (stereo not given), for which the 50% inhibitory concentration (IC50) in assay [1], in assay [2] and in assay [3] was > 100 µM throughout.
For the compound `CCOC(=O)C1=C(Nc2ccccc2)CC(c2ccc(Cl)cc2)N(c2ccccc2)C1c1cccnc1` (stereo not given), the 50% growth inhibitory concentration (GI50) in assay [4] is > 100 µM; in assay [5], 9.95 µM; in assay [6] it was 11.9 µM. Besides, the 50% inhibitory concentration (IC50) in assay [1], in assay [2] and in assay [3] was > 100 µM in each case.
Consider `CCOC(=O)C1=C(Nc2ccc(C)cc2)CC(c2ccccc2)N(c2ccc(C)cc2)C1c1ccccn1` (stereo not given), for which the GI50 in assay [4] is > 100 µM; in assay [5] it was 90.7 µM; in assay [6], > 100 µM. The concentration for half-maximal inhibition (IC50) in assay [1], in assay [2] and in assay [3] was > 100 µM each time.
Consider `CCOC(=O)C1=C(Nc2ccccc2)CC(c2ccccn2)N(c2ccccc2)C1c1ccccn1` (stereo not given), for which the half-maximal inhibitory concentration (IC50) in assay [1], in assay [2] and in assay [3] was > 100 µM in each case.
Regarding `CCOC(=O)C1=C(Nc2ccccc2)CC(c2ccc(C#N)cc2)N(c2ccccc2)C1c1cccnc1` (stereo not given), the concentration for 50% growth inhibition (GI50) was > 100 µM in assay [4], > 100 µM in assay [5] and 13.7 µM in assay [6]. Further, the IC50 in assay [1], in assay [2] and in assay [3] was > 100 µM throughout.
As to `CCOC(=O)C1=C(Nc2ccccc2)CC(c2ccc(C#N)cc2)N(c2ccccc2)C1c1ccccn1` (stereo not given), the concentration for half-maximal inhibition (IC50) in assay [1], in assay [2] and in assay [3] was > 100 µM each time.
As to `OC1=CC(c2cccnc2)N(c2ccccc2)C(c2cccnc2)C1` (stereo not given), the concentration for half-maximal inhibition (IC50) in assay [1], in assay [2] and in assay [3] was > 100 µM throughout.
On to `CCOC(=O)C1=C(Nc2ccccc2)CC(c2ccc(F)cc2)N(c2ccccc2)C1c1ccc([N+](=O)[O-])cc1` (stereo not given), for which the figures for the concentration for 50% growth inhibition (GI50) in assay [4], in assay [5] and in assay [6] were > 100 µM, 88.2 µM and > 100 µM, respectively.
Turning to `CCOC(=O)C1=C(Nc2ccccc2)CC(c2cccnc2)N(c2ccccc2)C1c1cccnc1` (stereo not given), the figures for the GI50 in assay [4], in assay [5] and in assay [6] were > 100 µM, 87.9 µM and 81.5 µM, respectively. In addition, the concentration for half-maximal inhibition (IC50) in assay [1], in assay [2] and in assay [3] was > 100 µM throughout.
Turning to `COc1cccc2c1C(=O)c1c(O)c3c(c(O)c1C2=O)C[C@@](O)(C(=O)CO)C[C@@H]3O[C@H]1C[C@H](N)[C@H](O)[C@H](C)O1` [DOXORUBICIN], the concentration for 50% growth inhibition (GI50) in assay [4] worked out at 8.14 µM; in assay [5], 7.51 µM; in assay [6], 4.45 µM.
Consider `COc1ccc(C[C@H](N)C(=O)N[C@H]2[C@@H](O)[C@H](n3cnc4c(N(C)C)ncnc43)O[C@@H]2CO)cc1` [PUROMYCIN], for which the half-inhibitory concentration (IC50) was > 100 µM in assay [1], > 100 µM in assay [2], 2.45 µM in assay [7] and > 100 µM in assay [3].

By IC50 is commonly meant the concentration needed to halve the response being measured. Usually GI50 stands for the concentration at which growth is held to half of that of the control. Higher therefore signals lower sensitivity of the cells.
